From ChEMBL document CHEMBL1143879, “Identification of novel series of human CCR1 antagonists” (Bioorg Med Chem Lett, 2008)
pIC50: −log10 of the molar value.

Experiments:
[1] = biological target: T1, C-C chemokine receptor type 1 (Homo sapiens, UniProt P32246); experiment: Antagonist activity at human CCR1 receptor expressed in THP1 cells assessed as human MIP-1-alpha-stimulated intracellular calcium level by FLIPR assay; format: functional, cell-based, THP-1
T1 sequence (P32246 whole entry): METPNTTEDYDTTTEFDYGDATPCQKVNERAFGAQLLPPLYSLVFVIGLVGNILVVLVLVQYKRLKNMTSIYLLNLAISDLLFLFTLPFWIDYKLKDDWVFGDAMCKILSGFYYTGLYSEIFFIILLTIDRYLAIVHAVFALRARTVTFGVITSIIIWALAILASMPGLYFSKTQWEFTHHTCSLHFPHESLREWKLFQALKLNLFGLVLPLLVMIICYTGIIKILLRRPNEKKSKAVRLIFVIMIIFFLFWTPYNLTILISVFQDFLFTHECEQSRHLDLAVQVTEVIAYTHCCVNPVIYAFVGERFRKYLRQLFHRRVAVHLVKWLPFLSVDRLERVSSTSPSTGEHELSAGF
In short: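 THP-1 cells in RPMI-1640 at 2 × 10⁶/ml, mixed 1:1 with calcium dye buffer, loaded 30 min at 37 °C with 2.5 mM probenecid. Cells spun down, resuspended in RPMI-1640 with 0.1% BSA and plated at 1.5 × 10⁵/well with or without compound. Stimulated with 5 nM human MIP-1α; intracellular Ca²⁺ change read by FLIPR. IC50, mean of at least two independent experiments.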

[2] = tested on: THP-1; experiment: Inhibition of CCL3-induced chemotaxis in human THP1 cells after 2 hrs; format: functional, cell-based; conditions: THP-1, 2 h
In short: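 Calcein-labelled THP-1 cells washed in RPMI-1640 and resuspended at 5 × 10⁶/ml. Preincubated 30 min at 37 °C with compound or DMSO, then placed above a 5 µm polycarbonate filter in a Boyden chamber. The lower wells held 0.5 nM human MIP-1α with or without compound. Chamber incubated 2 h at 37 °C.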

[3] = biological target: T1, C-C chemokine receptor type 1; experiment: Displacement of [125I]MIP1-alpha from human CCR1 receptor expressed in THP1 cells; format: cell-based, THP-1
In short: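 THP-1 cells expressing CCR1, washed in PBS, at 5 × 10⁶/ml with compound or vehicle and 50 pM human [¹²⁵I]MIP-1α. Binding buffer: 50 mM Hepes pH 7.4, 5 mM MgCl₂, 1 mM CaCl₂, 0.5% BSA. Incubated 90 min at room temperature, then filtered on PEI-coated glass fibre and washed with buffer plus 0.5 M NaCl. Bound counts by scintillation. IC50, mean of triplicates in one experiment.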

[4] = Selectivity for human CCR1 receptor over CCR4 receptor

Structure (SMILES) | pIC50 [1] | pIC50 [2] | pIC50 [3] | Selectivity ratio [4]
O=S(=O)(NCCCN1CCC(O)(c2ccc(Cl)cc2)CC1)c1ccccc1-c1cccs1 | 6.64 | 6.53 | 6.62 | > 100
O=S(=O)(c1ccccc1Br)N1CCC(N2CCC(O)(c3ccc(Cl)cc3)CC2)CC1 | 7.05 | 7.38 | 7.05 | > 100
O=S(=O)(c1ccccc1)N1CCC(N2CCC(O)(c3ccc(Cl)cc3)CC2)CC1 | 5.91 |  | 5.90 | > 100
